Source: ChEMBL document CHEMBL3526015, “Metabolism of the c-Fos/activator protein-1 inhibitor T-5224 by multiple human UDP-glucuronosyltransferase isoforms” (Drug Metab Dispos, 2011)

Tests used:
[1] = target: T1, UDP-glucuronosyltransferase 1A8 (Homo sapiens, UniProt Q9HAW9); assay: Drug level assessed as human UGT1A8-mediated compound formation from 5 to 50 uM T-5224 after 60 mins in presence of UDP-glucuronic acid using 0.05 to 0.2 mg/ml by HPLC method; assay type: ADME; settings: recombinant enzyme, 1 h
T1 sequence (Q9HAW9 whole entry): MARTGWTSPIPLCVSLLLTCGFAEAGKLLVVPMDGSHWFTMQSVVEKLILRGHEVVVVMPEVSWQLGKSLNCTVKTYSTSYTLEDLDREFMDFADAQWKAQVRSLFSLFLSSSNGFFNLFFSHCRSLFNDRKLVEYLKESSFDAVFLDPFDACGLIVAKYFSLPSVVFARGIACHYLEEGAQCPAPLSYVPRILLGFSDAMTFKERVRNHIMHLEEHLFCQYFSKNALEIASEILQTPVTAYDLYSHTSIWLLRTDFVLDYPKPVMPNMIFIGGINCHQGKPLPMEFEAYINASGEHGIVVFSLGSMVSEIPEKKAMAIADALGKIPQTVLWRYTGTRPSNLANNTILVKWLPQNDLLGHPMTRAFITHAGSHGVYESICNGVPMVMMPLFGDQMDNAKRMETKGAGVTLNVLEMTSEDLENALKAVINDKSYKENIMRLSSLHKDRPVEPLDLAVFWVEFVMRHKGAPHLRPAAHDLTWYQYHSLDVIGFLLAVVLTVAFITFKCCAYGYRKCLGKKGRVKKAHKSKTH
How it was run: (§1)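 Recombinant human UGT microsomes from baculovirus-infected insect cells, 0.1 mg protein/mL, in 50 mM Tris-HCl pH 7.5, 8 mM MgCl2, alamethicin. T-5224 in DMSO (2% v/v final). Preincubated 5 min at 37°C, started with 2 mM UDPGA, run 60 min at 37°C and stopped with acetonitrile. Glucuronides resolved by C18 HPLC with UV at 290 nm. Linearity was checked at 0.05–0.2 mg/mL protein and 10–60 min.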

[2] = Drug level in pooled human intestinal microsomes treated with 10 uM T-5224 assessed as compound formation after 10 mins by HPLC method; assay type: ADME, Intestine, Microsome
How it was run: (§2)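 Pooled human liver microsomes at 0.5 mg protein/mL, or pooled intestinal microsomes at 0.25 mg/mL, in 50 mM Tris-HCl pH 7.5, 8 mM MgCl2, alamethicin, with 2 mM UDPGA. T-5224 at 10 μM, 10 min at 37°C after 5 min preincubation; stopped with acetonitrile. HPLC with UV at 290 nm. Linearity was tested over 0.1–1.0 mg/mL protein and 5–30 min.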

[3] = system: Liver microsome; assay: Drug level in pooled human liver microsomes treated with 10 uM T-5224 assessed as compound formation after 5 to 30 mins by HPLC method; assay type: ADME; how it was run: as §2
[4] = target: T2, UDP-glucuronosyltransferase 1A1 (Homo sapiens, UniProt P22309); assay: Drug level assessed as human UGT1A1-mediated compound formation from 5 to 50 uM T-5224 after 10 to 60 mins in presence of UDP-glucuronic acid by HPLC method; assay type: ADME; settings: recombinant enzyme; how it was run: as §1
T2 sequence (P22309 whole entry): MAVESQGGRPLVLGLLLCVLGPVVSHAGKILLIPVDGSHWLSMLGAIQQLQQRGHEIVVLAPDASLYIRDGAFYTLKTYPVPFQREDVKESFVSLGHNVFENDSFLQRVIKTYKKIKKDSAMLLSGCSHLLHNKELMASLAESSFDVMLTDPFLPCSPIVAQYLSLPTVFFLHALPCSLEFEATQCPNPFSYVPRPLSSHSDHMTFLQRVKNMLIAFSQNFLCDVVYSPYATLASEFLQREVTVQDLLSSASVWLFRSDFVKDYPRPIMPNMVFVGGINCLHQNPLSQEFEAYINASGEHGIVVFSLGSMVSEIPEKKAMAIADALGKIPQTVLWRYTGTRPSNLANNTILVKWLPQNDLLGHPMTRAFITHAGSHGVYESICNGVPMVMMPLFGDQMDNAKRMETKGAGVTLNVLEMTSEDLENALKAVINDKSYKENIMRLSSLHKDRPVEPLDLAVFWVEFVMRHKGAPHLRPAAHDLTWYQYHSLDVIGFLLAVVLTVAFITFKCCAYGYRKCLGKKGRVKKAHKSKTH

[5] = target: T2, UDP-glucuronosyltransferase 1A1; assay: Drug level assessed as human UGT1A1-mediated compound formation from 5 to 50 uM T-5224 after 60 mins in presence of UDP-glucuronic acid by HPLC method; assay type: ADME; settings: recombinant enzyme, 1 h; how it was run: as §1
[6] = target: T1, UDP-glucuronosyltransferase 1A8; assay: Drug level assessed as human UGT1A8-mediated compound formation from 5 to 50 uM T-5224 after 10 to 60 mins in presence of UDP-glucuronic acid by HPLC method; assay type: ADME; settings: recombinant enzyme; how it was run: as §1
[7] = target: T3, UDP-glucuronosyltransferase 1A3 (Homo sapiens, UniProt P35503); assay: Drug level assessed as human UGT1A3-mediated compound formation from 5 to 50 uM T-5224 after 60 mins in presence of UDP-glucuronic acid using 0.05 to 0.2 mg/ml by HPLC method; assay type: ADME; settings: recombinant enzyme, 1 h; how it was run: as §1
T3 sequence (P35503 whole entry): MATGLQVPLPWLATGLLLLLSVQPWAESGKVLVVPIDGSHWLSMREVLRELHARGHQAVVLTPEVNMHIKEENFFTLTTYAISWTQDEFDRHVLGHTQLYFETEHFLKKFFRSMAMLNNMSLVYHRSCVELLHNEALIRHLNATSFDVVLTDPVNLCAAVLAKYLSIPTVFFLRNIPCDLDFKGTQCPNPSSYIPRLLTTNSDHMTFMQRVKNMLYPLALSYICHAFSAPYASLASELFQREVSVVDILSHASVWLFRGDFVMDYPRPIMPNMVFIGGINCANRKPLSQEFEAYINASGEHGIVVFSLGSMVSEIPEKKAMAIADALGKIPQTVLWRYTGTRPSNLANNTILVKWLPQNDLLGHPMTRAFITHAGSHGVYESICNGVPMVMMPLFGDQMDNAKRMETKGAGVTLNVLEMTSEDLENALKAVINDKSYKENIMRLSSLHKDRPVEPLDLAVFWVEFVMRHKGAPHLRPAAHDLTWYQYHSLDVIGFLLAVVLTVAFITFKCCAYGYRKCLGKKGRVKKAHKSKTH

[8] = target: T2, UDP-glucuronosyltransferase 1A1; assay: Drug level assessed as human UGT1A1-mediated compound formation from 5 to 50 uM T-5224 after 60 mins in presence of UDP-glucuronic acid using 0.05 to 0.2 mg/ml by HPLC method; assay type: ADME; settings: recombinant enzyme, 1 h; how it was run: as §1
[9] = Drug level in pooled human intestinal microsomes treated with 10 uM T-5224 assessed as compound formation after 5 to 30 mins by HPLC method; assay type: ADME, Intestine, Microsome; how it was run: as §2
[10] = target: T1, UDP-glucuronosyltransferase 1A8; assay: Drug level assessed as human UGT1A8-mediated compound formation from 5 to 50 uM T-5224 after 60 mins in presence of UDP-glucuronic acid by HPLC method; assay type: ADME; settings: recombinant enzyme, 1 h; how it was run: as §1
[11] = system: Liver microsome; assay: Drug level in pooled human liver microsomes treated with T-5224 assessed as compound formation in presence of UDPGA by LC-MS/MS method; assay type: ADME
[12] = system: Liver microsome; assay: Drug level in pooled human liver microsomes treated with 10 uM T-5224 assessed as compound formation after 10 mins using 0.1 to 1.0 mg/ml microsomal protein content by HPLC method; assay type: ADME; how it was run: as §2
[13] = system: Liver microsome; assay: Drug level in pooled human liver microsomes treated with 10 uM T-5224 assessed as compound formation after 10 mins by HPLC method; assay type: ADME; how it was run: as §2
[14] = Drug level in pooled human intestinal microsomes treated with 10 uM T-5224 assessed as compound formation after 10 mins using 0.1 to 1.0 mg/ml microsomal protein content by HPLC method; assay type: ADME, Intestine, Microsome; how it was run: as §2
[15] = target: T3, UDP-glucuronosyltransferase 1A3; assay: Drug level assessed as human UGT1A3-mediated compound formation from 5 to 50 uM T-5224 after 60 mins in presence of UDP-glucuronic acid by HPLC method; assay type: ADME; settings: recombinant enzyme, 1 h; how it was run: as §1
[16] = target: T3, UDP-glucuronosyltransferase 1A3; assay: Drug level assessed as human UGT1A3-mediated compound formation from 5 to 50 uM T-5224 after 10 to 60 mins in presence of UDP-glucuronic acid by HPLC method; assay type: ADME; settings: recombinant enzyme; how it was run: as §1

With `O=C(O)CCc1cc(C(=O)c2ccc(OC3CCCC3)cc2O)ccc1OCc1ccc2c(O[C@@H]3O[C@H](C(=O)O)[C@@H](O)[C@H](O)[C@H]3O)noc2c1` the Drug metabolism [1] was “Dose-dependent effect”, the Drug metabolism [2] was “metabolite_detected” and the Drug metabolism [3] was “Dose-dependent effect”. For the same compound, the Drug metabolism [4] was “Dose-dependent effect”, the Drug metabolism [5] was “metabolite_detected” and the Drug metabolism [6] was “Dose-dependent effect”. For the same compound, the Drug metabolism [7] was “Dose-dependent effect”, the Drug metabolism [8] was “Dose-dependent effect” and the Drug metabolism [9] was “Dose-dependent effect”. The Drug metabolism [10] was “metabolite_detected”, the Drug metabolism [11] was “metabolite_detected” and the Drug metabolism [12] was “Dose-dependent effect”. The Drug metabolism [13] was “metabolite_detected”, the Drug metabolism [14] was “Dose-dependent effect” and the Drug metabolism [15] was “metabolite_detected”. For the same compound, the Drug metabolism [16] was “Dose-dependent effect”.
